Measured values as given in ChEMBL document CHEMBL2311442, “Identification of novel antimycobacterial chemical agents through the in silico multi-conformational structure-based drug screening of a large-scale chemical library” (Eur J Med Chem, 2013).
Calls of active or inactive are those of the source. No cut-off for these calls is given here.

What was measured:
[1] = tested on: Mycobacterium vanbaalenii; experiment: Growth inhibition of Mycobacterium vanbaalenii at 50 uM after 18 hrs; format: functional; details: Mycolicibacterium vanbaalenii
Procedure, shortened: (§1)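 Mycobacteria grown overnight or 2 days at 37 C, 300 rpm in 3.7% brain heart infusion broth; M. smegmatis diluted 8x before seeding. Diluted culture incubated with compound (M. vanbaalenii 50 uM, M. smegmatis 100 uM). Controls: 0.3% DMSO (negative), isoniazid (positive). A595 read at 4, 8, 18, 24 h. Mean ± SEM of four experiments; Dunnett's test.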

[2] = tested on: Mycolicibacterium smegmatis; experiment: Growth inhibition of Mycobacterium smegmatis at 100 uM after 24 hrs; format: functional, organism-based; procedure, shortened: as §1
[3] = tested on: Mycobacterium vanbaalenii; experiment: Growth inhibition of Mycobacterium vanbaalenii at 50 uM up to 24 hrs; format: functional; details: Mycolicibacterium vanbaalenii; procedure, shortened: as §1
[4] = Cytotoxicity against human SH-SY5Y at 50 uM after 2 days by CCK8 assay; format: cell-based; details: 48 h
Procedure, shortened: (§2)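 MDCK (5.0 x 10^3/well) and SH-SY5Y (1.5 x 10^4/well) in DMEM with 10% FBS, penicillin/streptomycin, 2 mM glutamine. Starved in 0.25% FBS (MDCK overnight, SH-SY5Y 2 days), then given compound at 50 uM in 0.25% FBS medium. Exposure: MDCK 1 day, SH-SY5Y 2 days. CCK-8 added, 3 h, WST-8 formazan A450. Isoniazid 50 uM control; mean ± SEM, n=4; Dunnett's test.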

MDCK = experiment: Cytotoxicity against MDCK at 50 uM after 1 day by CCK8 assay; format: cell-based, Canis lupus familiaris; details: dog, 24 h; procedure, shortened: as §2
Escherichia coli [5] = experiment: Toxicity against Escherichia coli BL21 at 50 uM after 24 hrs
Escherichia coli [6] = experiment: Toxicity against Escherichia coli JM 109 at 50 uM after 24 hrs; format: organism-based; details: in vivo
[7] = tested on: Mycobacterium vanbaalenii; experiment: Antimycobacterial activity against Mycobacterium vanbaalenii incubated up to 24 hrs; format: functional, Mycolicibacterium vanbaalenii
Procedure, shortened: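 M. vanbaalenii grown overnight or 2 days at 37 C, 300 rpm in 3.7% brain heart infusion broth, diluted, then incubated in medium with compound across a dose range. Growth read as A595 at 4, 8, 18 and 24 h; growth rate (%) taken from 24 h culture. IC50 from dose-response; mean ± SD, four independent experiments.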

[8] = molecular target: T1, Enoyl-[acyl-carrier-protein] reductase [NADH] (Mycobacterium tuberculosis, UniProt P9WGR1); experiment: Inhibition of Mycobacterium tuberculosis InhA
T1 sequence (P9WGR1 whole entry): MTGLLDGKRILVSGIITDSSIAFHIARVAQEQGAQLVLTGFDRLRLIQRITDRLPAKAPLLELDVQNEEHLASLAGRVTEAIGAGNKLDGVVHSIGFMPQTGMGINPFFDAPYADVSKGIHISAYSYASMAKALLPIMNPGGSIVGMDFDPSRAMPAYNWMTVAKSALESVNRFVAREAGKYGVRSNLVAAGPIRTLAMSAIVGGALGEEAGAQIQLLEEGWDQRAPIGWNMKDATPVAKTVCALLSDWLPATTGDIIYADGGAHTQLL

Thymidylate kinase = molecular target: T2, Thymidylate kinase (Mycobacterium tuberculosis, UniProt P9WKE1); experiment: Inhibition of Mycobacterium tuberculosis thymidine monophosphate kinase
T2 sequence (P9WKE1 whole entry): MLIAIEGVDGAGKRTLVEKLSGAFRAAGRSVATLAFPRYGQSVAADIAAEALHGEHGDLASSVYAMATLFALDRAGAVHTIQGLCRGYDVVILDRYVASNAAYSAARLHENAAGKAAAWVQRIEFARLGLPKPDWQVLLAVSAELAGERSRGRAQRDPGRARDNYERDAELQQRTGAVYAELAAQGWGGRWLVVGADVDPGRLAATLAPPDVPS

Row | SMILES | growth inhibition (GI) [1] | growth inhibition (GI) [2] | growth inhibition (GI) [3] | IC50 [7] [µM] | also measured
1 | CCc1cc(=O)oc2cc(OCC(=O)OCc3ccccc3)c(Cl)cc12 | Active | inactive | Active | – | –
2 | COc1ccc(-c2cc3ccccc3oc2=O)cc1NC(=O)COc1ccc(Cl)cc1C | – | – | inactive | – | –
3 | CCCCc1cc(=O)oc2cc(OCC(=O)OCC)c(Cl)cc12 | – | – | inactive | – | –
4 | CCOc1ccc(NC(=O)CSc2nc3ccc(NC(=O)c4ccccc4C)cc3s2)cc1 | – | – | inactive | – | –
5 | Cc1ccc(Nc2nc(Nc3ccc(C)cc3)nc(Sc3nnc(C)s3)n2)cc1 | Active | Active | Active | 22 | Activity [4]: Toxic; Activity (MDCK): Toxic; Activity (Escherichia coli [5]): Non-toxic; Activity (Escherichia coli [6]): Non-toxic
6 | CCCc1cc(=O)oc2cc(OCC(=O)OCc3ccccc3)c(Cl)cc12 | – | – | inactive | – | –
7 | NC(=O)C1=CN([C@@H]2O[C@H](COP(=O)(O)OP(=O)(O)OC[C@H]3O[C@@H](n4cnc5c(N)ncnc54)[C@H](O)[C@@H]3O)[C@@H](O)[C@H]2O)C=C[C@H]1C(=O)c1ccncc1 | – | – | – | – | Ki [8]: 0.75 nM
8 | O=C(Oc1cccc2cccnc12)c1ccc(S(=O)(=O)c2ccc(Cl)cc2)cc1 | Active | Active | Active | 20 | Activity [4]: Non-toxic; Activity (MDCK): Non-toxic; Activity (Escherichia coli [5]): Non-toxic; Activity (Escherichia coli [6]): Non-toxic
9 | CC(C)Oc1cccc(-c2cc(C(=O)NCCc3ccc(S(N)(=O)=O)cc3)c3ccccc3n2)c1 | Active | Active | Active | 15 | Activity [4]: Non-toxic; Activity (MDCK): Non-toxic; Activity (Escherichia coli [5]): Non-toxic; Activity (Escherichia coli [6]): Non-toxic
10 | NNC(=O)c1ccncc1 [ISONIAZID] | Active | Active | – | 2.6 | –
11 | Cc1cn([C@H]2C[C@H](CN=[N+]=[N-])[C@@H](COP(=O)(O)O)O2)c(=O)[nH]c1=O | – | – | – | – | Ki (Thymidylate kinase): 10 µM
12 | COC(=O)COc1ccc(NC(=O)c2ccc(C(C)(C)C)cc2)cc1 | – | – | inactive | – | –
13 | O=C(Nc1ccc(OCc2ccccc2)cc1)C1CCN(C(=O)c2ccc([N+](=O)[O-])cc2)CC1 | – | – | inactive | – | –
